Reference: ChEMBL document CHEMBL1134569, “Synthesis and in vitro and in vivo antimalarial activity of new 4-anilinoquinolines” (J Med Chem, 2001)

Key:
[1] = Cytotoxicity upon MPMs (mouse peritoneal macrophages) at 6.3 uM
How it was run: (§1)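 Mouse peritoneal macrophages harvested 48 h after potato-starch stimulation and seeded at 30000 cells/well. After 24 h, washed and exposed to 2-fold drug dilutions in RPMI + 5% FCS (final DMSO below 0.5%) at 37 °C, 5% CO₂, for 7 days. Toxicity scored microscopically as toxic or not versus untreated controls.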

[2] = Cytotoxicity upon MRC-5 cells (diploid embryonic lung cell line) at 6.3 uM; assay type: cell-based, MRC5; settings: human
How it was run: (§2)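 MRC-5 human diploid embryonic lung cells seeded at 5000/well, washed after 24 h, then given 2-fold drug dilutions in RPMI + 5% FCS (final DMSO below 0.5%). Incubated at 37 °C, 5% CO₂, for 7 days. MTT read-out at 540 nm, scored as percent absorbance reduction versus untreated controls.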

[3] = Cytotoxicity upon MPMs (mouse peritoneal macrophages) at 12.5 uM conc.; Toxic; how it was run: as §1
[4] = Cytotoxicity upon MRC-5 cells (diploid embryonic lung cell line) at 3.1 uM; assay type: cell-based, MRC5; settings: human; how it was run: as §2
[5] = Cytotoxicity upon MPMs (mouse peritoneal macrophages) at 3.1 uM conc.;NT=No Toxicity; how it was run: as §1
[6] = Cytotoxicity upon MRC-5 cells (diploid embryonic lung cell line) at 12.5 uM; assay type: cell-based, MRC5; settings: human; how it was run: as §2
[7] = tested on: Plasmodium falciparum; assay: Inhibitory activity against chloroquine-resistant Plasmodium falciparum FcB1R; assay type: functional, organism-based; settings: Plasmodium falciparum
[8] = Cytotoxicity upon MPMs (mouse peritoneal macrophages) at 12.5 uM conc.;NT=No Toxicity; how it was run: as §1
[9] = Cytotoxicity upon MRC-5 cells (diploid embryonic lung cell line) at 25 uM conc.; assay type: cell-based, MRC5; settings: human; how it was run: as §2
[10] = Cytotoxicity upon MPMs (mouse peritoneal macrophages) at 2 uM; how it was run: as §1
[11] = Cytotoxicity upon MRC-5 cells (diploid embryonic lung cell line) at 1.6 uM conc.; assay type: cell-based, MRC5; settings: human; how it was run: as §2

Row | Compound | NT [1] | cytotoxicity at 6.3 µM [2] [%] | Cytotoxicity [3] | cytotoxicity at 3.1 µM [4] [%] | NT [5] | cytotoxicity at 12.5 µM [6] [%] | IC50 [7] [µM] | NT [8] | cytotoxicity at 25 µM [9] [%] | NT [10] | cytotoxicity at 1.6 µM [11] [%]
1 | O=C(CN1CCCC1)Nc1cc(CO)cc(Nc2ccnc3cc(Cl)ccc23)c1 | Cytotoxicity upon MPMs at 6.3 uM | 0 | Toxic | 0 | Cytotoxicity upon MPMs at 6.3 uM | 0 | 0.044 | – | – | – | –
2 | CC1CCN(CCCCCCCCCCCC(=O)Nc2cc(CO)cc(Nc3ccnc4cc(Cl)ccc34)c2)CC1 | Cytotoxicity upon MPMs at 6.3 uM | 0 | Toxic | 0 | Cytotoxicity upon MPMs at 6.3 uM | 100 | 0.086 | – | – | – | –
3 | O=C(Nc1cc(CO)cc(Nc2ccnc3cc(Cl)ccc23)c1)c1ccccc1 | Cytotoxicity upon MPMs at 6.3 uM | 0 | – | 0 | Cytotoxicity upon MPMs at 6.3 uM | 0 | > 1 | Cytotoxicity upon MPMs at 6.3 uM | – | – | –
4 | CN1CCN(CCCCC(=O)OCc2cc(NC(=O)CN3CCCCC3)cc(Nc3ccnc4cc(Cl)ccc34)c2)CC1 | Cytotoxicity upon MPMs at 2 uM | 0 | – | – | – | – | 0.0651 | Cytotoxicity upon MPMs at 2 uM | 97 | Cytotoxicity upon MPMs at 2 uM | 0
5 | O=C(CN1CCCCC1)Nc1cc(COC(=O)c2ccccc2)cc(Nc2ccnc3cc(Cl)ccc23)c1 | Cytotoxicity upon MPMs at 2 uM | 38 | Toxic | – | – | – | 0.0755 | – | 66 | Cytotoxicity upon MPMs at 2 uM | 20
6 | Nc1cc(CO)cc(Nc2ccnc3cc(Cl)ccc23)c1 | Cytotoxicity upon MPMs at 2 uM | 0 | – | 0 | Cytotoxicity upon MPMs at 2 uM | 0 | 0.279 | Cytotoxicity upon MPMs at 2 uM | – | Cytotoxicity upon MPMs at 2 uM | 0
7 | CC1CCN(CCCCCCCC(=O)Nc2cc(CO)cc(Nc3ccnc4cc(Cl)ccc34)c2)CC1 | Cytotoxicity upon MPMs at 6.3 uM | 0 | – | 0 | Cytotoxicity upon MPMs at 6.3 uM | 0 | 0.308 | Cytotoxicity upon MPMs at 6.3 uM | – | – | –
8 | O=C(CN1CCOCC1)Nc1cc(CO)cc(Nc2ccnc3cc(Cl)ccc23)c1 | Cytotoxicity upon MPMs at 6.3 uM | 0 | – | 0 | Cytotoxicity upon MPMs at 6.3 uM | 0 | > 1 | Cytotoxicity upon MPMs at 6.3 uM | – | – | –
9 | O=C(CN1CCCCC1)Nc1cc(COC(=O)CCN2CCCCC2)cc(Nc2ccnc3cc(Cl)ccc23)c1 | Cytotoxicity upon MPMs at 2 uM | 0 | – | – | – | – | 0.0783 | Cytotoxicity upon MPMs at 2 uM | 90 | Cytotoxicity upon MPMs at 2 uM | 0
10 | O=C(CN1CCCCC1)Nc1cc(COC(=O)CCCCN2CCCC2)cc(Nc2ccnc3cc(Cl)ccc23)c1 | Cytotoxicity upon MPMs at 2 uM | 83 | – | – | – | – | 0.023 | Cytotoxicity upon MPMs at 2 uM | 82 | Cytotoxicity upon MPMs at 2 uM | 0
